Results as given in ChEMBL document CHEMBL1145315, “Synthesis and hypoxic-cytotoxic activity of some 3-amino-1,2,4-benzotriazine-1,4-dioxide derivatives” (Bioorg Med Chem Lett, 2006).
Calls of active or inactive are those of the source. The rule behind the calls is not given here.

Key:
HL-60 [1] = experiment: Cytotoxicity against human HL60 cells after 48 hrs by MTT assay; type: functional, cell-based; conditions: HL-60, 48 h
Method in brief: (§1)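 Cells were exposed in hypoxia for 48 h with tirapazamine as the reference drug. Growth was read by MTT assay and IC50 was calculated by the LOGIT method.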

K562 = experiment: Cytotoxicity against human K562 cells after 48 hrs by MTT assay; type: functional, cell-based; conditions: K562, 48 h; method in brief: as §1
HepG2 = experiment: Cytotoxicity against human HepG2 cells after 48 hrs by MTT assay; type: functional, cell-based; conditions: HepG2, 48 h; method in brief: as §1
PC-3 = experiment: Cytotoxicity against human PC3 cells after 48 hrs by MTT assay; type: functional, cell-based; conditions: PC-3, 48 h; method in brief: as §1
MOLT-4 [2] = experiment: Cytotoxicity against human Molt4 cells in normoxia after 48 hrs; type: functional, cell-based; conditions: MOLT-4, 48 h
Method in brief: (§2)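 Cells were exposed for 48 h in either normoxia or hypoxia. IC50 was determined separately under each oxygen condition.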

MOLT-4 [3] = experiment: Cytotoxicity against human Molt4 cells in hypoxia after 48 hrs; type: functional, cell-based; conditions: MOLT-4, 48 h; method in brief: as §2
MOLT-4 [4] = experiment: Ratio of cytotoxicity against human Molt4 cells in normoxia to hypoxia after 48 hrs; type: functional, cell-based; conditions: MOLT-4, 48 h
HL-60 [5] = experiment: Cytotoxicity against human HL60 cells in normoxia after 48 hrs; type: functional, cell-based; conditions: HL-60, 48 h; method in brief: as §2
MOLT-4 [6] = experiment: Induction of apoptosis in human Molt4 cells after 24 hrs at 2 uM; type: functional
Method in brief: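 Cells were cultured in complete medium under 3% O2 with 2.0 μM compound for 24 h, alongside an untreated control. Lysed nuclei were stained with propidium iodide, and DNA content was analysed by flow cytometry on 20,000 events per test, scoring the apoptotic fraction. The experiment was done three times.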

HL-60 [7] = experiment: Cytotoxicity against human HL60 cells in hypoxia after 48 hrs; type: functional, cell-based; conditions: HL-60, 48 h; method in brief: as §2
HL-60 [8] = experiment: Ratio of cytotoxicity against human HL60 cells in normoxia to hypoxia after 48 hrs; type: functional, cell-based; conditions: HL-60, 48 h
MOLT-4 [9] = experiment: Reduction of mitochondrial membrane potential in human Molt4 cells after 12 hrs at 2 uM; type: functional, cell-based
Method in brief: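 Cells were treated with 2.0 μM compound for 12 h in hypoxia and then stained with JC-1. Flow cytometry read depolarization as a rise in the green:red fluorescence ratio. Values are means ± SD from three separate experiments, each run in triplicate.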

MOLT-4 [10] = experiment: Increase in p53 level in human Molt4 cells in hypoxia after 24 hrs at 2 uM; type: functional, cell-based
Method in brief: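 Cells were exposed to 2.0 μM compound for 24 h in hypoxia, and p53 protein was measured by Western blot. The experiment was repeated three times.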

MOLT-4 [11] = experiment: Cytotoxicity against human Molt4 cells after 48 hrs by MTT assay; type: functional, cell-based; conditions: MOLT-4, 48 h; method in brief: as §1

Compound: COc1ccc(Nc2n[n+]([O-])c3ccccc3[n+]2[O-])cc1
- IC50 (HL-60 [1]): 0.9 µM
- IC50 (K562): 2.9 µM
- IC50 (HepG2): 10.1 µM
- IC50 (PC-3): 12 µM
- IC50 (MOLT-4 [2]): 5.2 µM
- IC50 (MOLT-4 [3]): 0.6 µM
- IC50 ratio (MOLT-4 [4]): 8.67
- IC50 (HL-60 [5]): 6.8 µM
- Activity (MOLT-4 [6]): 45%
- IC50 (HL-60 [7]): 0.9 µM
- IC50 ratio (HL-60 [8]): 7.56
- Activity (MOLT-4 [9]): Active
- Activity (MOLT-4 [10]): Active
- IC50 (MOLT-4 [11]): 0.6 µM

Compound: [O-][n+]1nc(NCCO)[n+]([O-])c2ccccc21
- IC50 (HL-60 [1]): 10.7 µM
- IC50 (K562): 3.7 µM
- IC50 (HepG2): 23.2 µM
- IC50 (PC-3): 22.4 µM
- IC50 (MOLT-4 [11]): 2.6 µM

Compound: C=CCNc1n[n+]([O-])c2ccccc2[n+]1[O-]
- IC50 (HL-60 [1]): 25.8 µM
- IC50 (K562): 11.2 µM
- IC50 (HepG2): > 56 µM
- IC50 (PC-3): > 56 µM
- IC50 (MOLT-4 [11]): 3 µM

Compound: CCCCCCCCNc1n[n+]([O-])c2ccccc2[n+]1[O-]
- IC50 (HL-60 [1]): 7.2 µM
- IC50 (K562): 4.7 µM
- IC50 (HepG2): 17.4 µM
- IC50 (PC-3): 18.2 µM
- IC50 (MOLT-4 [11]): 4.9 µM

Compound: [O-][n+]1nc(NC2CCCCC2)[n+]([O-])c2ccccc21
- IC50 (HL-60 [1]): 2.5 µM
- IC50 (K562): 2.6 µM
- IC50 (HepG2): 9.5 µM
- IC50 (PC-3): 10.5 µM
- IC50 (MOLT-4 [11]): 1.3 µM

Compound: CCN(CC)c1n[n+]([O-])c2ccccc2[n+]1[O-]
- IC50 (HL-60 [1]): > 49 µM
- IC50 (K562): > 55 µM
- IC50 (HepG2): > 107 µM
- IC50 (PC-3): > 107 µM
- IC50 (MOLT-4 [11]): > 17.6 µM

Compound: CCNc1n[n+]([O-])c2ccccc2[n+]1[O-]
- IC50 (HL-60 [1]): 9 µM
- IC50 (K562): 4.5 µM
- IC50 (HepG2): 13.5 µM
- IC50 (PC-3): 13.3 µM
- IC50 (MOLT-4 [11]): 3.3 µM

Compound: [O-][n+]1nc(NCc2ccccc2Cl)[n+]([O-])c2ccccc21
- IC50 (HL-60 [1]): 5.8 µM
- IC50 (K562): 2.2 µM
- IC50 (HepG2): 9.7 µM
- IC50 (PC-3): 10.6 µM
- IC50 (MOLT-4 [11]): 2.3 µM

Compound: Nc1n[n+]([O-])c2ccccc2[n+]1[O-] [TIRAPAZAMINE]
- IC50 (HL-60 [1]): 7 µM
- IC50 (K562): 5.2 µM
- IC50 (HepG2): 19.1 µM
- IC50 (PC-3): 22.3 µM
- IC50 (MOLT-4 [2]): 15.8 µM
- IC50 (MOLT-4 [3]): 4.6 µM
- IC50 ratio (MOLT-4 [4]): 3.43
- IC50 (HL-60 [5]): 16.1 µM
- Activity (MOLT-4 [6]): 11%
- IC50 (HL-60 [7]): 7 µM
- IC50 ratio (HL-60 [8]): 2.31
- Activity (MOLT-4 [9]): Active
- Activity (MOLT-4 [10]): Active
- IC50 (MOLT-4 [11]): 4.6 µM

Compound: [O-][n+]1nc(NC2CC2)[n+]([O-])c2ccccc21
- IC50 (HL-60 [1]): 3.6 µM
- IC50 (K562): 6.6 µM
- IC50 (HepG2): 13.3 µM
- IC50 (PC-3): 15.9 µM
- IC50 (MOLT-4 [11]): 1.9 µM

Compound: O=[N+]([O-])c1ccc(CNc2n[n+]([O-])c3ccccc3[n+]2[O-])cc1
- IC50 (HL-60 [1]): 1.4 µM
- IC50 (K562): 3.1 µM
- IC50 (HepG2): 7.7 µM
- IC50 (PC-3): 7.4 µM
- IC50 (MOLT-4 [2]): 5 µM
- IC50 (MOLT-4 [3]): 0.8 µM
- IC50 ratio (MOLT-4 [4]): 6.25
- IC50 (HL-60 [5]): 6 µM
- IC50 (HL-60 [7]): 1.4 µM
- IC50 ratio (HL-60 [8]): 4.29
- IC50 (MOLT-4 [11]): 0.8 µM

Compound: [O-][n+]1nc(Nc2ccccc2)[n+]([O-])c2ccccc21
- IC50 (HL-60 [1]): 2.9 µM
- IC50 (K562): 2.4 µM
- IC50 (HepG2): 15 µM
- IC50 (PC-3): 17 µM
- IC50 (MOLT-4 [11]): 1.4 µM

Compound: Cc1ccc(Nc2n[n+]([O-])c3ccccc3[n+]2[O-])cc1
- IC50 (HL-60 [1]): 1.5 µM
- IC50 (K562): 2.5 µM
- IC50 (HepG2): 10.6 µM
- IC50 (PC-3): 10.3 µM
- IC50 (MOLT-4 [11]): 1.1 µM

Compound: Nc1ccccc1Nc1n[n+]([O-])c2ccccc2[n+]1[O-]
- IC50 (HL-60 [1]): 8.3 µM
- IC50 (K562): 10.6 µM
- IC50 (HepG2): 17.4 µM
- IC50 (PC-3): 16.1 µM
- IC50 (MOLT-4 [11]): 2.3 µM

Compound: [O-][n+]1nc(N2CCOCC2)[n+]([O-])c2ccccc21
- IC50 (HL-60 [1]): > 60 µM
- IC50 (K562): > 47 µM
- IC50 (HepG2): > 95 µM
- IC50 (PC-3): > 95 µM
- IC50 (MOLT-4 [11]): > 16.1 µM

Compound: [O-][n+]1nc(NCc2ccccc2)[n+]([O-])c2ccccc21
- IC50 (HL-60 [1]): 2.5 µM
- IC50 (K562): 1.9 µM
- IC50 (HepG2): 8.2 µM
- IC50 (PC-3): 10.7 µM
- IC50 (MOLT-4 [2]): 8.1 µM
- IC50 (MOLT-4 [3]): 2.2 µM
- IC50 ratio (MOLT-4 [4]): 3.68
- IC50 (HL-60 [5]): 6.3 µM
- Activity (MOLT-4 [6]): 33%
- IC50 (HL-60 [7]): 2.5 µM
- IC50 ratio (HL-60 [8]): 2.53
- Activity (MOLT-4 [9]): Active
- Activity (MOLT-4 [10]): Active
- IC50 (MOLT-4 [11]): 2.2 µM
